pIC50: −log10 of the molar value.
What follows are molecules tested against Cannabinoid receptor 1 (Rattus norvegicus, UniProt P20272) (assay: Displacement of [3H]CP-55940 from CB1R in Sprague-Dawley rat cerebellar membrane). Conditions: not given.
Parameters: species or system Cerebellum

Sequence of Cannabinoid receptor 1 (P20272 whole entry): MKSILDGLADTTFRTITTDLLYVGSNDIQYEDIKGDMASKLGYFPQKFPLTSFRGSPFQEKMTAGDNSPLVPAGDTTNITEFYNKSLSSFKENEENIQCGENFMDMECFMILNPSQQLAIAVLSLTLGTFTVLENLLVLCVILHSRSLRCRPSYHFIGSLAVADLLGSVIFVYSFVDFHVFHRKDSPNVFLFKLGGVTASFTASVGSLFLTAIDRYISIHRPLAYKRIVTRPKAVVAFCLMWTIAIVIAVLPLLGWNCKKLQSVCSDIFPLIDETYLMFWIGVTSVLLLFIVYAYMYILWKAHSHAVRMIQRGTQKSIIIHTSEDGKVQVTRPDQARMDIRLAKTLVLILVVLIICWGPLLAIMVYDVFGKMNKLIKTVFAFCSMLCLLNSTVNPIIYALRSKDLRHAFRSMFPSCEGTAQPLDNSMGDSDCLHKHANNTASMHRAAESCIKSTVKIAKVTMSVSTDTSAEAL

**Q.** How did the IC50 turn out when `Cc1c(C(=O)NC(=O)NC(C)(C)C)nn(-c2ccc(Cl)cc2Cl)c1-c1ccc(Cl)cc1` was run?
**A.** ND(Insoluble)

**Q.** How did the IC50 turn out when `Cc1c(C(=O)NC(=O)NCC2CCCCC2)nn(-c2ccc(Cl)cc2Cl)c1-c1ccc(Cl)cc1` was run?
**A.** ND(Insoluble)

Same assay, conditions: read-out: IC50

**Q.** `Cc1c(C(=O)NS(=O)(=O)c2ccc(Cl)cc2)nn(-c2ccc(Cl)cc2Cl)c1-c1ccc(Cl)cc1` was tested. Which pIC50 did it give?
**A.** < 5.00

**Q.** With `CCC(C)(C)C(=O)N(C)C(=O)c1nn(-c2ccc(Cl)cc2Cl)c(-c2ccc(Cl)cc2)c1C` as the molecule, how does the pIC50 read?
**A.** 6.64

**Q.** With `Cc1c(C(=O)NS(=O)(=O)Cc2ccccc2)nn(-c2ccc(Cl)cc2Cl)c1-c1ccc(Cl)cc1` as the molecule, how does the pIC50 read?
**A.** < 5.00

**Q.** How did the pIC50 turn out when `CCCC(CCC)C(=O)N(C)C(=O)c1nn(-c2ccc(Cl)cc2Cl)c(-c2ccc(Cl)cc2)c1C` was run?
**A.** 6.61

**Q.** With `Cc1c(C(=O)NS(=O)(=O)c2ccc(F)cc2)nn(-c2ccc(Cl)cc2Cl)c1-c1ccc(Cl)cc1` as the molecule, how does the pIC50 read?
**A.** 5.92

**Q.** `Cc1c(C(=O)NS(=O)(=O)c2cccc(F)c2)nn(-c2ccc(Cl)cc2Cl)c1-c1ccc(Cl)cc1` was tested. Which pIC50 did it give?
**A.** < 5.00

**Q.** `CCC(CC)C(=O)N(C)C(=O)c1nn(-c2ccc(Cl)cc2Cl)c(-c2ccc(Cl)cc2)c1C` was tested. Which pIC50 did it give?
**A.** 6.58

**Q.** With `Cc1c(C(=O)NS(=O)(=O)C(C)C)nn(-c2ccc(Cl)cc2Cl)c1-c1ccc(Cl)cc1` as the molecule, how does the pIC50 read?
**A.** < 5.00

**Q.** With `CCCCS(=O)(=O)NC(=O)c1nn(-c2ccc(Cl)cc2Cl)c(-c2ccc(Cl)cc2)c1C` as the molecule, how does the pIC50 read?
**A.** < 5.00

**Q.** With `Cc1c(C(=O)NS(=O)(=O)c2ccccc2)nn(-c2ccc(Cl)cc2Cl)c1-c1ccc(Cl)cc1` as the molecule, how does the pIC50 read?
**A.** 5.44

**Q.** With `Cc1c(C(=O)N(C)C(=O)C2CCCCC2)nn(-c2ccc(Cl)cc2Cl)c1-c1ccc(Cl)cc1` as the molecule, how does the pIC50 read?
**A.** 6.78

**Q.** `Cc1ccc(S(=O)(=O)NC(=O)c2nn(-c3ccc(Cl)cc3Cl)c(-c3ccc(Cl)cc3)c2C)cc1` was tested. Which pIC50 did it give?
**A.** < 5.00

**Q.** How did the pIC50 turn out when `CCCS(=O)(=O)NC(=O)c1nn(-c2ccc(Cl)cc2Cl)c(-c2ccc(Cl)cc2)c1C` was run?
**A.** < 5.00

**Q.** `Cc1c(C(=O)N(C)C(=O)C(C)(C)C)nn(-c2ccc(Cl)cc2Cl)c1-c1ccc(Cl)cc1` was tested. Which pIC50 did it give?
**A.** 6.66

**Q.** With `Cc1c(C(=O)NS(=O)(=O)c2cccc(Cl)c2)nn(-c2ccc(Cl)cc2Cl)c1-c1ccc(Cl)cc1` as the molecule, how does the pIC50 read?
**A.** 5.92

These molecules were tested on Mus musculus (assay: Reduction in body weight of diet induced obese C57BL/6J mouse at 10 mL/kg, po for 14 days). Conditions: not given.
Type: functional
Parameters: scale not given: the % may be the effect or the level left
How it was run: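 Body weight change (g) from start was tracked daily over days 0–14 and compared with a vehicle-treated control group.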

**Q.** With `Cc1c(C(=O)NN2CCCCC2)nn(-c2ccc(Cl)cc2Cl)c1-c1ccc(Cl)cc1` [RIMONABANT] as the molecule, how does the Activity read?
**A.** 11.5%

**Q.** For `Cc1c(C(=O)NC(=O)C(C)(C)C)nn(-c2ccc(Cl)cc2Cl)c1-c1ccc(Cl)cc1`, which Activity is on record?
**A.** 2.2%

Source: ChEMBL document CHEMBL1138439, “Synthesis and structure-activity relationship of novel diarylpyrazole imide analogues as CB1 cannabinoid receptor ligands” (Bioorg Med Chem, 2009)
